In ChEMBL document CHEMBL3627705 (Bioorg Med Chem Lett, 2015):
pKi: −log10 of the molar value.

Experiments:
[1] = target: T1, Corticotropin-releasing factor receptor 1 (Homo sapiens, UniProt P34998); experiment: Displacement of [125I]-Tyr0-sauvagine from human CRF1 receptor expressed in HEK293T cells after 2 hrs by scintillation counting; format: cell-based, HEK-293T
T1 sequence (P34998 whole entry): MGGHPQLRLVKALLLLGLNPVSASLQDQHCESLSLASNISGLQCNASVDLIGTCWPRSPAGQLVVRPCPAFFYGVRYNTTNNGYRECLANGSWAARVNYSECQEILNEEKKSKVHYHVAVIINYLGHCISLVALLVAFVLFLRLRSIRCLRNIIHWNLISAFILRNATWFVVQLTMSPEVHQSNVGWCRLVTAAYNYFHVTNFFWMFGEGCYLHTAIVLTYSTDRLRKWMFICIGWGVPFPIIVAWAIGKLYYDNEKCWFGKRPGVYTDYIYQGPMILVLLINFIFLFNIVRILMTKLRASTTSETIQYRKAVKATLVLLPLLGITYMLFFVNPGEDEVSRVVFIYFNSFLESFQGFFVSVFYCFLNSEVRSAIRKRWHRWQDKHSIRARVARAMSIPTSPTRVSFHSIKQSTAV

[2] = target: T2, Corticotropin-releasing factor receptor 2 (Homo sapiens) (UniProt Q13324); experiment: Displacement of [125I]-antisauvagine-30 from human CRF2 receptor expressed in HEK293T cells at 1 uM after 2 hrs by scintillation counting; format: cell-based; conditions: HEK-293T
T2 sequence (whole entry): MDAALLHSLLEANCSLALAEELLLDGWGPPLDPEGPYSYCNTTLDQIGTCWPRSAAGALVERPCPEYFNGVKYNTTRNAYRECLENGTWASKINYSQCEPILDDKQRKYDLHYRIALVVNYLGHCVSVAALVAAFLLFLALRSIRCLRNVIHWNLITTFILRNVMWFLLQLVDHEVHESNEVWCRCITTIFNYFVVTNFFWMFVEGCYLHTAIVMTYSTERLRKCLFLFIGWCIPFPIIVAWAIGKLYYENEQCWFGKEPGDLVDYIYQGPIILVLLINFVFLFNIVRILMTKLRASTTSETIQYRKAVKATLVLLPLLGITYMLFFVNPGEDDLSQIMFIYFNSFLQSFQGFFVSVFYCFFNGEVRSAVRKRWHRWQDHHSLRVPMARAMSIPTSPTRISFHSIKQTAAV
Method in brief: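 Competition binding at 23 °C on HEK293T cells transfected with human CRF2 receptor. Each ligand tested at 1 μM against the radiotracer [125I]antisauvagine-30. Read-out is mean % displacement of specific radiotracer binding, n = 2.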

[3] = Lipophilicity, logP of the compound at pH 7.4; format: physicochemical; conditions: buffer
Method in brief: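 Octanol/aqueous buffer shake-flask partition at pH 7.4, done on the 18F-labelled radioligands; mean ± SD of n = 4.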

Brain = experiment: Drug uptake in cynomolgus monkey brain assessed as whole-brain time-activity curve by MicroPET imaging analysis; format: ADME, tissue-based, Macaca fascicularis; conditions: in vivo

| SMILES | pKi [1] | inhibition [2] [%] | further results |
| --- | --- | --- | --- |
| CCCN(CCC)c1cc(C)nc2c1NC(=O)CN2c1ccc(C(C)C)cc1Br | 8.51 |  |  |
| CCCCN(CC)c1cc(C)nc2c1NC(=O)CN2c1ccc(Br)cc1Cl | 8.57 |  |  |
| Cc1cc(N(C)C)c2c(n1)N(c1ccc(C(C)C)cc1Br)CC(=O)N2CCF | 7.23 |  |  |
| CCCCN(CC)c1cc(C)nc2c1NC(=O)CN2c1ccc(C)cc1Br | 8.36 | 5.5 |  |
| CCCCN(CC)c1cc(C)nc2c1NC(=O)CN2c1ccc(OC)cc1C | 8.40 | -2.3 |  |
| CCCCN(CC)c1cc(C)nc2c1NC(=O)CN2c1ccc(I)cc1C | 8.47 |  |  |
| CCCCN(CC)c1cc(C)nc2c1NC(=O)CN2c1ccc(C)cc1C | 8.41 | 6.8 |  |
| CCN(CC)c1cc(C)nc2c1N(CCF)C(=O)CN2c1ccc(C(C)C)cc1Br | 8.14 |  |  |
| Cc1cc(N(C)C)c2c(n1)N(c1ccc(C(C)C)cc1Br)CC(=O)N2C/C=C/CF | 7.85 |  |  |
| CC[C@H](C)[C@H](NC(=O)[C@@H](NC(=O)[C@H](CC(=O)O)NC(=O)[C@H](CC(C)C)NC(=O)[C@H](CC(C)C)NC(=O)[C@H](CC(C)C)NC(=O)[C@H](CCCN=C(N)N)NC(=O)[C@H](CC(N)=O)NC(=O)[C@H](CC(N)=O)NC(=O)[C@H](C)NC(=O)[C@H](C)NC(=O)[C@H](CCC(N)=O)NC(=O)[C@H](CCC(N)=O)NC(=O)[C@H](CCCCN)NC(=O)[C@H](CCC(=O)O)NC(=O)[C@H](CCCCN)NC(=O)[C@H](CCC(=O)O)NC(=O)[C@H](CCC(N)=O)NC(=O)[C@H](CCCCN)NC(=O)[C@H](CCC(=O)O)NC(=O)[C@@H](NC(=O)[C@H](CCC(=O)O)NC(=O)[C@@H](NC(=O)[C@H](CCSC)NC(=O)[C@H](CCCCN)NC(=O)[C@H](CCCN=C(N)N)NC(=O)[C@H](CC(C)C)NC(=O)[C@H](CC(C)C)NC(=O)[C@H](CCC(=O)O)NC(=O)[C@H](CC(C)C)NC(=O)[C@H](CO)NC(=O)[C@H](CC(C)C)NC(=O)[C@H](CC(=O)O)NC(=O)[C@@H](NC(=O)[C@H](CO)NC(=O)[C@@H](NC(=O)[C@@H]1CCCN1C(=O)[C@@H]1CCCN1C(=O)CNC(=O)[C@@H]1CCC(=O)N1)[C@@H](C)CC)[C@@H](C)CC)[C@@H](C)CC)[C@@H](C)CC)[C@@H](C)O)C(=O)O |  | 100 |  |
| CCCN(CCC)c1cc(C)nc2c(-c3cnc(N(C)C)cc3C)c(C)nn12 |  | 23.8 |  |
| CCCCN(CC)c1cc(C)nc2c1NC(=O)CN2c1ccc(Cl)cc1Br | 8.60 |  |  |
| Cc1cc(N(C)C)c2c(n1)N(c1ccc(C(C)C)cc1Br)CC(=O)N2 | 6.74 |  |  |
| CCCCN(CC)c1cc(C)nc2c1NC(=O)CN2c1ccc(C(C)(C)C)cc1Br | 8.38 | -3.8 |  |
| CCCCN(CC)c1cc(C)nc2c1NC(=O)CN2c1ccc(Cl)cc1Cl | 8.47 | 0.9 |  |
| CCCCN(CC)c1cc(C)nc2c1NC(=O)CN2c1ccc(Cl)cc1C | 8.27 |  |  |
| CCCCN(CC)c1cc(C)nc2c1NC(=O)CN2c1ccc(Br)cc1Br | 8.89 | 9.4 |  |
| CCN(C)c1cc(C)nc2c1N(CCCC[17F])C(=O)CN2c1ccc(C(C)C)cc1Br |  |  | logD [3]: 2.22; SUV (Brain): <= 1 |
| Cc1cc(N(C)C)c2c(n1)N(c1ccc(C(C)C)cc1Br)CC(=O)N2CCCCF | 7.67 |  |  |
| CCCCN(CC)c1cc(C)nc2c1NC(=O)CN2c1ccc(C)cc1Cl | 8.36 |  |  |
| CCN(C)c1cc(C)nc2c1N(CCCCF)C(=O)CN2c1ccc(C(C)C)cc1Br | 7.86 |  |  |
| CCN(C)c1cc(C)nc2c1NC(=O)CN2c1ccc(C(C)C)cc1Br | 7.79 |  |  |
| CCCCN(CC)c1cc(C)nc2c1NC(=O)CN2c1ccc(C(C)C)cc1Br | 8.62 | 0.7 |  |
| CCCCN(CC)c1cc(C)nc2c1NC(=O)CN2c1ccc(Br)cc1CC | 8.60 | 2.1 |  |
| CCCCN(CC)c1cc(C)nc2c1N(C)C(=O)CN2c1ccc(Br)cc1Br | 8.62 |  |  |
| Cc1cc(N(C)C)c2c(n1)N(c1ccc(C(C)C)cc1Br)CC(=O)N2CCCC[17F] |  |  | logD [3]: 2.19 |
| CCCCN(CC)c1cc(C)nc2c1NC(=O)CN2c1ccc(Br)cc1C | 8.36 | 5.9 |  |
